The text below walks through data of ChEMBL document CHEMBL4145462, “Nitrogen-containing ecdysteroid derivatives vs. multi-drug resistance in cancer: Preparation and antitumor activity of oximes, oxime ethers and a lactam” (Eur J Med Chem, 2018).

Structures are written as SMILES.

One test can be described thus: Synergistic cytotoxicity against mouse L5178 cells expressing human ABCB1 assessed as combination index at ED90 using 7.5:1 test compound to doxorubicin ratio after 48 hrs by MTT-based checkerboard microplate method. It is filed as functional. A digest of the protocol: (§1)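 Checkerboard microplate combinations of compound with doxorubicin at constant molar ratios. 5 × 10^4 cells/well in McCoy's 5A, 48 h at 37°C, 5% CO2. MTT added to 0.5 mg/mL final for 4 h, SDS/HCl overnight, OD read at 540 and 630 nm. Combination indices derived per ratio for 50%, 75% and 90% growth inhibition by median-effect analysis.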
With `CCO/N=C1/C=C2C3=CC[C@H]([C@@]4(C)OC(C)(C)O[C@@H]4CCC(C)(C)O)[C@@]3(C)CC[C@@H]2[C@@]2(C)C[C@@H]3OC(C)(C)O[C@@H]3C[C@@H]12`, the CI is listed as 0.11.

The nature of the next test: Synergistic cytotoxicity against mouse L5178 cells assessed as combination index at ED75 using 37.5:1 test compound to doxorubicin ratio after 48 hrs by MTT-based checkerboard microplate method. The test is classed as functional. A digest of the protocol:
as §1
For the compound `CCO/N=C1/C=C2C3=CC[C@H]([C@@]4(C)OC(C)(C)O[C@@H]4CCC(C)(C)O)[C@@]3(C)CC[C@@H]2[C@@]2(C)C[C@@H]3OC(C)(C)O[C@@H]3C[C@@H]12`, the CI was 0.66.

A further test in a line: Synergistic cytotoxicity against mouse L5178 cells expressing human ABCB1 assessed as combination index at ED75 using 3.75:1 test compound to doxorubicin ratio after 48 hrs by MTT-based checkerboard microplate method. It is filed as functional. A digest of the protocol:
as §1
As for `CCO/N=C1/C=C2C3=CC[C@H]([C@@]4(C)OC(C)(C)O[C@@H]4CCC(C)(C)O)[C@@]3(C)CC[C@@H]2[C@@]2(C)C[C@@H]3OC(C)(C)O[C@@H]3C[C@@H]12`, the CI is listed as 0.14.

The next test can be described thus: Synergistic cytotoxicity against mouse L5178 cells expressing human ABCB1 assessed as combination index at ED90 using 3.75:1 test compound to doxorubicin ratio after 48 hrs by MTT-based checkerboard microplate method. It is filed as functional. A digest of the protocol: as §1
Consider `CCO/N=C1/C=C2C3=CC[C@H]([C@@]4(C)OC(C)(C)O[C@@H]4CCC(C)(C)O)[C@@]3(C)CC[C@@H]2[C@@]2(C)C[C@@H]3OC(C)(C)O[C@@H]3C[C@@H]12`, for which the CI worked out at 0.1.

The nature of another test: Synergistic cytotoxicity against mouse L5178 cells assessed as combination index at ED50 using 75:1 test compound to doxorubicin ratio after 48 hrs by MTT-based checkerboard microplate method. It is filed as functional. A digest of the protocol:
as §1
As to `CCO/N=C1/C=C2C3=CC[C@H]([C@@]4(C)OC(C)(C)O[C@@H]4CCC(C)(C)O)[C@@]3(C)CC[C@@H]2[C@@]2(C)C[C@@H]3OC(C)(C)O[C@@H]3C[C@@H]12`, the CI came to 0.49.

Another test is described as follows: Synergistic cytotoxicity against mouse L5178 cells assessed as combination index at ED75 using 75:1 test compound to doxorubicin ratio after 48 hrs by MTT-based checkerboard microplate method. It is filed as functional. The method, boiled down: as §1
As to `CCO/N=C1/C=C2C3=CC[C@H]([C@@]4(C)OC(C)(C)O[C@@H]4CCC(C)(C)O)[C@@]3(C)CC[C@@H]2[C@@]2(C)C[C@@H]3OC(C)(C)O[C@@H]3C[C@@H]12`, the CI worked out at 0.5.

Another test in a line: Synergistic cytotoxicity against mouse L5178 cells assessed as combination index at ED90 using 75:1 test compound to doxorubicin ratio after 48 hrs by MTT-based checkerboard microplate method. It is filed as functional. The method, boiled down: as §1
Consider `CCO/N=C1/C=C2C3=CC[C@H]([C@@]4(C)OC(C)(C)O[C@@H]4CCC(C)(C)O)[C@@]3(C)CC[C@@H]2[C@@]2(C)C[C@@H]3OC(C)(C)O[C@@H]3C[C@@H]12`, for which the CI is 0.52.

A short description of the next test: Synergistic cytotoxicity against mouse L5178 cells expressing human ABCB1 assessed as combination index at ED75 using 60:1 test compound to doxorubicin ratio after 48 hrs by MTT-based checkerboard microplate method. It is filed as functional. The method, boiled down:
as §1
Regarding `CCO/N=C1/C=C2C3=CC[C@H]([C@@]4(C)OC(C)(C)O[C@@H]4CCC(C)(C)O)[C@@]3(C)CC[C@@H]2[C@@]2(C)C[C@@H]3OC(C)(C)O[C@@H]3C[C@@H]12`, the CI is 0.36.

The nature of another test: Synergistic cytotoxicity against mouse L5178 cells expressing human ABCB1 assessed as combination index at ED90 using 60:1 test compound to doxorubicin ratio after 48 hrs by MTT-based checkerboard microplate method. The test is classed as functional. The method, boiled down:
as §1
As to `CCO/N=C1/C=C2C3=CC[C@H]([C@@]4(C)OC(C)(C)O[C@@H]4CCC(C)(C)O)[C@@]3(C)CC[C@@H]2[C@@]2(C)C[C@@H]3OC(C)(C)O[C@@H]3C[C@@H]12`, the CI is 0.37.

A short description of another test: Synergistic cytotoxicity against mouse L5178 cells assessed as combination index at ED75 using 300:1 test compound to doxorubicin ratio after 48 hrs by MTT-based checkerboard microplate method. The test is classed as functional. A digest of the protocol:
as §1
For `CCO/N=C1/C=C2C3=CC[C@H]([C@@]4(C)OC(C)(C)O[C@@H]4CCC(C)(C)O)[C@@]3(C)CC[C@@H]2[C@@]2(C)C[C@@H]3OC(C)(C)O[C@@H]3C[C@@H]12`, the CI was found to be 0.66.

A short description of a further test: Synergistic cytotoxicity against mouse L5178 cells assessed as combination index at ED90 using 300:1 test compound to doxorubicin ratio after 48 hrs by MTT-based checkerboard microplate method. The test is classed as functional. The method, boiled down: as §1
Turning to `CCO/N=C1/C=C2C3=CC[C@H]([C@@]4(C)OC(C)(C)O[C@@H]4CCC(C)(C)O)[C@@]3(C)CC[C@@H]2[C@@]2(C)C[C@@H]3OC(C)(C)O[C@@H]3C[C@@H]12`, the CI is 0.74.

A short description of another test: Synergistic cytotoxicity against mouse L5178 cells assessed as combination index at ED50 using 600:1 test compound to doxorubicin ratio after 48 hrs by MTT-based checkerboard microplate method. The test is classed as functional. The method, boiled down:
as §1
In the case of `CCO/N=C1/C=C2C3=CC[C@H]([C@@]4(C)OC(C)(C)O[C@@H]4CCC(C)(C)O)[C@@]3(C)CC[C@@H]2[C@@]2(C)C[C@@H]3OC(C)(C)O[C@@H]3C[C@@H]12`, the CI was 1.21.

A short description of the next test: Synergistic cytotoxicity against mouse L5178 cells assessed as combination index at ED75 using 600:1 test compound to doxorubicin ratio after 48 hrs by MTT-based checkerboard microplate method. It is filed as functional. A digest of the protocol:
as §1
For the compound `CCO/N=C1/C=C2C3=CC[C@H]([C@@]4(C)OC(C)(C)O[C@@H]4CCC(C)(C)O)[C@@]3(C)CC[C@@H]2[C@@]2(C)C[C@@H]3OC(C)(C)O[C@@H]3C[C@@H]12`, the CI is on record as 1.1.

A short description of the next test: Synergistic cytotoxicity against mouse L5178 cells assessed as combination index at ED90 using 600:1 test compound to doxorubicin ratio after 48 hrs by MTT-based checkerboard microplate method. It is filed as functional. A digest of the protocol: as §1
As for `CCO/N=C1/C=C2C3=CC[C@H]([C@@]4(C)OC(C)(C)O[C@@H]4CCC(C)(C)O)[C@@]3(C)CC[C@@H]2[C@@]2(C)C[C@@H]3OC(C)(C)O[C@@H]3C[C@@H]12`, the CI is 1.
